Experiment [1] can be described thus: S. cerevisiae growth inhibition in permissive medium (OD615), pilot counter-assay for S. cerevisiae lifespan shortening project, permissive growth control (AID 705;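 active means growth inhibition above 25% in both replicates, a cutoff set 3 SD above the mean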). The following applies: OD615, 24 h, at 10 µM, stronger effect = higher value. A digest of the protocol:
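System: Engineered DeaD yeast | Buffer or medium: SC raffinose/galactose permissive medium | Incubation: Cells pre-grown 4 h, then 24 h compound exposure, 30 °C humidified | Measured by: Absorbance (optical density) at 615 nm | Read-out: Reduction in yeast growth (OD615)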

Experiment [2] in a line: S. cerevisiae growth inhibition in restrictive medium, OD615, pilot screen, restrictive growth control, yeast lifespan reduction project (AID 706;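 active means growth inhibition above a set limit, 3 SD over mean compound inhibition, in both replicates, cut at about 43% in these data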;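 further: modified DeaD lifespan yeast strain shifted to restrictive glucose medium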). Conditions: OD615, 48 h, at 10 µM, stronger effect = higher value. A digest of the protocol:
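Material: modified S. cerevisiae; Medium: glucose-based CSMM-D restrictive medium; Compound dosing: one concentration, 10 µM final, 0.25% DMSO; Incubation: 48 h compound exposure at 30 °C; Measured by: OD615.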

Experiment [3] is described as follows: doxorubicin toxicity protection in MRP-1 cells – H69AR cells, CellTiter-Glo, duplicate, MRP-1 activator project, pilot screen (AID 807).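 Further: compound pretreatment 18-22 h then 72 h combined with doxorubicin; 0% = doxorubicin alone and 100% = vehicle without doxorubicin.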 Conditions: H69AR viability with doxorubicin, CellTiter-Glo luminescence; at 10 µM; stronger effect = higher value.
The nature of experiment [4]: viability of HCT116 without oncogenic beta-catenin – human colon tumor cells, pilot screen (AID 823;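 active means cell viability at or below a set limit in both duplicate runs, the limit being the all-compound median minus 4 SD, cut at about 23% in these data, passing the limit was not always enough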;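 further: 0% = wells killed by 20 µM Hyamine and 100% = untreated DMSO cell wells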). The following applies: HCT116 beta-catenin knockout viability, CellTiter-Glo, 60 h; at 10 µM; stronger effect = lower value. Background: ATP-based viability assays read luminescence as a measure of living cells.
Experiment [5] in a line: viability of PTEN-null HCT116 cells – cell-based, HCT116 clonal line, CellTiter-Glo, pilot screen (AID 824;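 active means viability at or below 27.92% in each of two runs, the all-compound median minus 4 SD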;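 further: 0% = 20 µM Hyamine control and 100% = vehicle cell control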). The following applies: HCT116 PTEN-deleted viability, 60 h, at 10 µM, stronger effect = lower value.
A short description of experiment [6]: RAM pathway blockade in budding yeast – dse1pr::URA3 reporter, 5-FOA selection, pilot screen (AID 869;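 active means inhibition over a set limit, the all-compound mean plus 3 SD, in both replicate runs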;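 further: 0% = DMSO wells with no growth and 100% = 10 µM 1-NA-PP1 with full growth; RAM network block rescues cells from 5-FOA so hits raise OD615 growth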). The following applies: S. cerevisiae dse1pr::URA3 5-FOA growth, OD615, 2 d; at 10 µM; stronger effect = higher value; strain carries analog-sensitive mutant Cbk1 kinase.
The nature of experiment [7]: RAM signaling pathway blockade in yeast – S. cerevisiae, Pdr1DBD-CYC8 efflux-inhibited sensitized strain, primary screen (AID 1298;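 active means RAM network inhibition above 8.4% in each of two replicates, 3 SD over the compound average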;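 further: 0% = DMSO untreated cells without growth and 100% = 10 µM 1-NA-PP1 full growth; higher means more yeast growth rescued from 5-FOA killing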). Conditions: S. cerevisiae cbk1-as DSE1-URA3 strain, 5-FOA growth OD615, 2 d; at 50 µM; stronger effect = higher value.

Values without a mark were called inactive. Inconclusive results are not listed. The source made the active and inactive calls.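 How the source made its calls, unless noted: active means viability increase at or above a cutoff of the median across tested compounds plus 3 SD (cut at about 8.5% in these data, passing the limit was not always enough); inconclusive means some gains above the cutoff, reason not given; inactive means the rest.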

By viability is commonly meant a read-out of living cells in per cent, often relative to untreated cells. The inhibition is the drop in the measured response relative to a control, in per cent.

As for `C=CCSC1=N/C(=C\c2ccc(C)o2)C(=O)S1`, the growth inhibition in experiment [1] was -9.79%; in experiment [2] it was -6.84%. Moreover, the viability increase in experiment [3] is -3.69%. For the same compound, the viability in experiment [4] is 101%; in experiment [5], 98.6%. Moreover, the inhibition in experiment [6] was 1.58%. Moreover, the RAM network inhibition in experiment [7] is 2.06%.

Regarding `C/C(=C1\SC(N2CCOCC2)=NC1=O)c1ccccc1`, the values for the growth inhibition in experiment [1] and in experiment [2] were -19.6% and -10.6%, respectively. Moreover, the viability increase in experiment [3] was -2.49%. The values for the viability in experiment [4] and in experiment [5] were 97% and 102%, respectively. Moreover, the inhibition in experiment [6] is 0.76%. In addition, the RAM network inhibition in experiment [7] was 1.09%.

For `COc1ccc(C2c3sc(=O)[nH]c3SC3C(=O)N(c4ccccc4)C(=O)C32)cc1` (centres undefined), the growth inhibition in experiment [1] was -6.11%; in experiment [2], 12.6%. In experiment [3], the viability increase was 0.68%. Also, the viability in experiment [4] was 99.9%; in experiment [5] it was 99.3%. Also, in experiment [6], the inhibition is 2.98%. Moreover, the RAM network inhibition in experiment [7] is 5.53%.

Turning to `Clc1ccc(-n2ncc3c(N4CCCCCC4)ncnc32)cc1`, the results for the growth inhibition in experiment [1] and in experiment [2] were 1.26% and -16.7%, respectively. Besides, in experiment [3], the viability increase was -0.56%. Also, the viability was 83.5% in experiment [4] and 78.5% in experiment [5]. Further, the inhibition in experiment [6] is -0.14%. The RAM network inhibition in experiment [7] is 8.42%.

In the case of `CCNC(=O)c1c(N)sc2c1CCCCC2`, the growth inhibition in experiment [1] is -5.81%; in experiment [2], 1.6%. For the same compound, in experiment [3], the viability increase is -2.57%. Also, the viability is 103% in experiment [4] and 100% in experiment [5]. In experiment [6], the inhibition is 1.88%. In addition, the RAM network inhibition in experiment [7] was 4.23%.

Consider `CC1(C)CC(=O)C2=C(C1)Nc1ccccc1NC2c1ccccn1` (centres undefined), for which the values for the growth inhibition in experiment [1] and in experiment [2] were 11.4% and 3.1%, respectively. For the same compound, the viability increase in experiment [3] was -3.1%. Moreover, the viability in experiment [4] was 100%; in experiment [5], 95.4%. Further, in experiment [6], the inhibition was 0.245%. Moreover, the RAM network inhibition in experiment [7] was 3.12%.

As to `Cc1ccc2ccc(S(=O)(=O)n3nc(C)cc3C)cc2c1`, the growth inhibition was -6.58% in experiment [1] and 2.99% in experiment [2]. Also, the viability increase in experiment [3] was -1.12%. Moreover, the viability was 84.9% in experiment [4] and 81.2% in experiment [5]. Further, the inhibition in experiment [6] was 2.06%. In experiment [7], the RAM network inhibition is 5.5%.

On to `CC(=O)Nc1ccc(S(=O)(=O)Nc2cccc(C(=O)NC(C)(C)C)c2)cc1`, for which the growth inhibition is -5.5% in experiment [1] and -5.24% in experiment [2]. In addition, the viability increase in experiment [3] is -1.14%. For the same compound, the viability in experiment [4] is 92.1%; in experiment [5] it was 88.2%. Also, in experiment [6], the inhibition is 1.53%. In addition, in experiment [7], the RAM network inhibition was 6.92%.

Turning to `COc1cccc(CNC(=O)CN(c2cc(C)cc(C)c2)S(=O)(=O)c2c(C)noc2C)c1`, the growth inhibition in experiment [1] was -6.25%; in experiment [2], -3.9%. In experiment [3], the viability increase is -2.41%. Also, the viability is 90.3% in experiment [4] and 90.4% in experiment [5]. Besides, the inhibition in experiment [6] was 1.34%. For the same compound, in experiment [7], the RAM network inhibition is 7.12%.

With `C=CCn1c(C(C)NC(=O)C(C)(C)C)nc2ccccc21` (centres undefined), the growth inhibition in experiment [1] is -9.47%; in experiment [2], -11.3%. Further, the viability increase in experiment [3] is 1.33%. For the same compound, the results for the viability in experiment [4] and in experiment [5] were 94.8% and 95.5%, respectively. Besides, the inhibition in experiment [6] was 1.41%. Further, the RAM network inhibition in experiment [7] is 0.71%.

As for `CCCCCn1c(N2CCC(Cc3ccccc3)CC2)nc2c1c(=O)[nH]c(=O)n2C`, the growth inhibition is -14.9% in experiment [1] and -29.9% in experiment [2]. Further, the viability increase in experiment [3] was -8.6%. Besides, the figures for the viability in experiment [4] and in experiment [5] were 15.1% (active) and 12.8% (active), respectively. Further, the inhibition in experiment [6] is 1.22%. Moreover, the RAM network inhibition in experiment [7] was 7.3%.

In the case of `CC(=O)Nc1ccc(S(=O)(=O)NCCSCc2ccco2)cc1`, the growth inhibition was -4.83% in experiment [1] and 16.6% in experiment [2]. Moreover, in experiment [3], the viability increase was -4.43%. Besides, the results for the viability in experiment [4] and in experiment [5] were 82.2% and 86%, respectively. Besides, the inhibition in experiment [6] is 2.15%. Moreover, the RAM network inhibition in experiment [7] is 2.29%.

As to `O=C1c2ccccc2C(=O)N1CSc1ncccn1`, the values for the growth inhibition in experiment [1] and in experiment [2] were 0.27% and -7.91%, respectively. Also, the viability increase in experiment [3] was -3.86%. For the same compound, the results for the viability in experiment [4] and in experiment [5] were 87.4% and 89.7%, respectively. The inhibition in experiment [6] was 1.09%. For the same compound, in experiment [7], the RAM network inhibition is 2.25%.

As for `Cc1ccc(NC(=O)CSC2=C(C#N)C(c3ccc4c(c3)OCO4)C3=C(CCCC3=O)N2)c(C)c1` (centres undefined), the growth inhibition in experiment [1] is 21.3%; in experiment [2], 59.1% (active). The viability increase in experiment [3] was -5.27%. For the same compound, the viability in experiment [4] was 73.7%; in experiment [5], 72.7%. Further, the inhibition in experiment [6] is 1.4%. Moreover, in experiment [7], the RAM network inhibition was 5.06%.

As for `O=C(Oc1ccc2c(=O)c(Cl)coc2c1)c1ccncc1`, the growth inhibition in experiment [1] was -0.185%; in experiment [2] it was 7.12%. Besides, in experiment [3], the viability increase was -4.3%. For the same compound, the viability is 90.4% in experiment [4] and 99.2% in experiment [5]. The inhibition in experiment [6] was 0.015%. In addition, the RAM network inhibition in experiment [7] was -0.99%.

For the compound `COc1ccc(C2=NOC(C(=O)Nc3c(C)n(C)n(-c4ccccc4)c3=O)C2)cc1OC` (centres undefined), the growth inhibition in experiment [1] is -9.01%; in experiment [2], -7.64%. The viability increase in experiment [3] is 1.69%. In addition, the viability in experiment [4] was 102%; in experiment [5] it was 106%. Besides, the inhibition in experiment [6] is 0.4%. Moreover, the RAM network inhibition in experiment [7] is 4.75%.

For `Cc1cccc(N(C)S(=O)(=O)c2cccc3nsnc23)c1`, the growth inhibition is -12% in experiment [1] and -17.9% in experiment [2]. The viability increase in experiment [3] is -4.32%. The results for the viability in experiment [4] and in experiment [5] were 92.5% and 89%, respectively. In addition, the inhibition in experiment [6] is 0.325%. Besides, the RAM network inhibition in experiment [7] is 4.78%.
